Test results as given in PMC9890663 (RSC Advances, 2023).
In brackets after ≈: the same amount, converted by molar mass. Several values for one entry are separate records, joined by “and”; a condition that tells them apart may be missing. Equal values may be shown once. Read-outs that look alike come from different tables or passages of the source. One block for each compound: values may come before it.

Columns and labels:
calf thymus DNA (ct-DNA) [1] = conditions: DNA intercalator; cited from earlier work
S. aureus ATCC 25923 = assay: MIC, broth microdilution; type: cell-based; conditions: Staphylococcus aureus, ATCC25923, 24 h
How it was run: (§1)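 Broth microdilution. S. aureus ATCC 25923 followed CLSI M07-A8 at 5 × 10^5 cfu mL−1; Candida strains followed EUCAST yeast method v7.3.1 at 1 × 10^5 cfu mL−1. Test compound from a 50 mg mL−1 DMSO stock was tested from 500 μg mL−1 downward, with final DMSO <1% v/v. MIC was the lowest concentration inhibiting growth after 24 h at 37 °C, read on a plate reader.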

P. aeruginosa PAO1 = assay: MIC, broth microdilution; type: cell-based; conditions: Pseudomonas aeruginosa, PAO1, 24 h
C. albicans ATCC 10231 [2] = assay: MIC, broth microdilution; type: cell-based; conditions: Candida albicans, ATCC10231, 24 h
How it was run: as §1

MRC-5 cells = assay: Antiproliferative activity, MTT assay; type: cell-based, human
C. albicans ATCC 10231 [3] = assay: Inhibition of hyphae formation on Spider medium; type: cell-based, Candida albicans; conditions: 0.5 × MIC, vs DMSO control
C. albicans = conditions: cited from earlier work
C. albicans ATCC 10231 [4] = assay: Biofilm formation assay, crystal violet staining; type: cell-based, Candida albicans; conditions: MIC of the complexes applied
How it was run: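 Candida albicans ATCC 10231 biofilm assay, starting inoculum 1 × 10^6 cfu mL−1. Test compound was applied as two-fold serial dilutions from 3.5 down to 0.05 μg mL−1, then incubated 48 h at 37 °C. Adherent biomass was stained with crystal violet and read at 590.0 nm. The assay was repeated three times.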

[5] = test system: Chromobacterium violaceum CV026; assay: Anti-quorum sensing disc assay, violacein production; type: cell-based; conditions: 100 μg per disc
How it was run: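 Agar-overlay disc assay. Inocula were grown overnight in LB at 30 °C and 180 rpm, with antibiotic for CV026. 50.0 μL of culture was seeded into 0.3% semi-solid LB agar and overlaid on LB plates. CV026 received N-hexanoyl-L-homoserine lactone (final 5.0 μM); S. marcescens ATCC 27117 received no autoinducer. Compound was placed on sterile discs and plates incubated overnight at 30 °C. Pigment inhibition was scored as white halo width (mm), distinct from growth-clearance zones.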

[6] = biological target: bovine serum albumin (BSA) (Bos taurus, UniProt P02769); assay: BSA fluorescence emission quenching; type: binding
Chain of bovine serum albumin (BSA) (P02769 25-607): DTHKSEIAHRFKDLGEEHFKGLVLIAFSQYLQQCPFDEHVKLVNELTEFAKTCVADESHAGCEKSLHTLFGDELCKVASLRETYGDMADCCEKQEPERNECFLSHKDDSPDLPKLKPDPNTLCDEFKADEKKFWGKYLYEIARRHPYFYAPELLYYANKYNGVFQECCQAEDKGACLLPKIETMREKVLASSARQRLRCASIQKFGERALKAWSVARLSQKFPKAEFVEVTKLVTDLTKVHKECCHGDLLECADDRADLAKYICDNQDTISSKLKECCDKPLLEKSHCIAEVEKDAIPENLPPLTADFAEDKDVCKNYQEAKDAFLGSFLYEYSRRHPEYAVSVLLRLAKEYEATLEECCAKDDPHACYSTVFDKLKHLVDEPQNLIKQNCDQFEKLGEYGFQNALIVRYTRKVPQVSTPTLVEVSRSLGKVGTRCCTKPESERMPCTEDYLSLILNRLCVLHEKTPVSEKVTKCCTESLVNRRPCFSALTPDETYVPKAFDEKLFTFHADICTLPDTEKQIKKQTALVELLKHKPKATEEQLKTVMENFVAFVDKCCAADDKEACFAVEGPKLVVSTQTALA
How it was run: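 Tryptophan fluorescence quenching of 5 μM BSA in PBS pH 7.4, titrated with test compound (DMSO stock) up to 130 μM. Excitation was 290.0 nm and spectra were recorded at 295.0–500.0 nm, with quenching monitored at 365.0 nm. Ksv came from a Stern–Volmer plot, and Kq from Ksv with τ0 of 10^-8 s. KA and binding-site number n came from a log(F0−F)/F vs log[complex] plot.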

calf thymus DNA (ct-DNA) [7] = assay: Competitive EthBr-ct-DNA fluorescence emission study; type: binding
How it was run: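 Ethidium bromide displacement on calf thymus DNA in PBS pH 7.4, with ct-DNA quantified by A260 (ε 6.6 × 10^3 M−1 cm−1). [DNA]/[EthBr] was held at 10 while test compound (10 mM DMSO stock) was increased. Excitation was 545.0 nm, emission 550.0–750.0 nm. Ksv and Kq (τ0 10^-8 s) came from the Stern–Volmer equation; KA and n from a log(F0−F)/F vs log[complex] plot.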

Compound: C[n+]1c2ccccc2c(-c2c3ccccc3[n+](C)c3ccccc23)c2ccccc21 [lucigenin]
Hypochromism (calf thymus DNA (ct-DNA) [1]): 50%

MIC (S. aureus ATCC 25923): > 1830 µM and > 500 µg/mL
MIC (P. aeruginosa PAO1): > 1830 µM and > 500 µg/mL
MIC (C. albicans ATCC 10231 [2]): > 1830 µM and > 500 µg/mL
Compound: COC(=O)c1cnc(-c2cnccn2)cc1C(=O)OC [py-2pz, dimethyl 6-(pyrazine-2-yl)pyridine-3,4-dicarboxylate]
IC50 (MRC-5 cells; Homo sapiens, MRC5, 48 h, MRC-5, 48 h treatment): 120 µg/mL (≈ 439 µM)
C. albicans hyphae formation (C. albicans ATCC 10231 [3]): did not show a potency to inhibit C. albicans filamentous growth

Compound: [CuCl2(py-2metz)]n
MIC (C. albicans): 31.25 µg/mL

Compound: {[Ag(NO3)(py-2pz)]·0.5H2O}n [Complex 4]
fold less toxic against MRC-5 than AgSD (MRC-5 cells): 1.7 fold
percentage of the formed C. albicans biofilms (C. albicans ATCC 10231 [4]): 62%
clear zones of inhibition (antibacterial effect) [5]: 5 mm
Hypochromism ([6]; BSA fluorescence at 365.0 nm): 60.5%
K sv ([6]; Stern-Volmer constant, BSA 5 μM, PBS pH 7.4): (2.10 ± 0.02) × 10^4 M^−1
K A ([6]; binding constant, BSA): 21500 M⁻¹
K q ([6]; quenching rate constant, BSA): 2.1e+12 M⁻¹ s⁻¹
Hypochromism (calf thymus DNA (ct-DNA) [7]; EthBr-ct-DNA fluorescence): 15.4%
K sv (calf thymus DNA (ct-DNA) [7]; Stern-Volmer constant, EthBr-ct-DNA, PBS pH 7.4): (1.14 ± 0.01) × 10^3 M^−1
K A (calf thymus DNA (ct-DNA) [7]; binding constant, ct-DNA): 2000 M⁻¹
K q (calf thymus DNA (ct-DNA) [7]; quenching constant, EthBr-ct-DNA): 1.14e+11 M⁻¹ s⁻¹
